Reference: ChEMBL document CHEMBL1132431, “Synthesis and structure-activity relationships of the (alkylamino)piperidine-containing BHAP class of non-nucleoside reverse transcriptase inhibitors: effect of 3-alkylpyridine ring substitution” (J Med Chem, 1999)

Tests used:
[1] = biological target: Human immunodeficiency virus type 1 reverse transcriptase (Human immunodeficiency virus 1, UniProt Q72547, Y181C); test: Inhibition of Reverse transcriptase (Y181C) using poly(rA)600:oligo(dT)10 as template primer.
[2] = biological target: Human immunodeficiency virus type 1 reverse transcriptase (Human immunodeficiency virus 1, UniProt Q72547, P236L); test: Inhibition of Reverse transcriptase (P236L) using poly(rA)600:oligo(dT)10 as template primer.
[3] = biological target: Human immunodeficiency virus type 1 reverse transcriptase (Human immunodeficiency virus 1, UniProt Q72547); test: Inhibition of Reverse transcriptase (Wild Type) with poly(rA)600:oligo(dT)10 template primer
How it was run: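 Recombinant wild-type HIV-1 RT was assayed for RNA-dependent DNA polymerase activity on poly(rA)600:oligo(dT)10 template:primer. Duplicate points were run at 6 drug concentrations, and IC50 was derived by nonlinear least-squares fit.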

[4] = system: Human immunodeficiency virus 1; test: (§1) Antiviral activity against BHAP-resistant viral strain HIV-1 MF using Delaviridine (U-90512) as a comparator.; assay type: functional, organism-based
[5] = system: Human immunodeficiency virus 1; test: (§2) Antiviral activity against L-drug-resistant viral strain HIV-1 IIIB using L-697,661 as a comparator.; assay type: functional, organism-based
[6] = Steady state volume of distribution (VSS) determined against male Sprague-Dawley rats at an iv dose of 14 mg/kg; assay type: ADME, organism-based; design: dose 14 mg/kg, route intravenous; settings: rat, in vivo, read-out: Vss
How it was run: (§3)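 Male Sprague–Dawley rats, fasted, dosed iv and orally in a crossover design with a 1-week washout between treatments (N = 3). Clearance, Vss and absolute oral bioavailability were taken from the iv and po legs.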

[7] = Apparent terminal disposition half life […] at peroral dose of 15 mg/kg.; assay type: ADME, organism-based; design: dose 15 mg/kg, route oral; settings: po, read-out: T1/2 beta (converted)
[8] = IV clearance determined at an peroral dose of 15 mg/kg.; assay type: ADME, organism-based; design: dose 15 mg/kg, route oral; settings: in vivo, po, read-out: Clearance
[9] = Apparent terminal disposition half life […] at iv dose of 14 mg/kg; assay type: ADME, organism-based; design: dose 14 mg/kg, route intravenous; settings: read-out: T1/2 beta (converted)
[10] = system: Human immunodeficiency virus 1; test: as §1; assay type: functional
[11] = Absolute oral bioavailability at an iv dose of 14 mg/kg; assay type: ADME, organism-based; settings: in vivo, read-out: Bioavailabiility; how it was run: as §3
[12] = Steady state volume of distribution (VSS) determined against male Sprague-Dawley rats at an peroral dose of 15 mg/kg.; assay type: organism-based; design: dose 15 mg/kg; how it was run: as §3
[13] = system: Human immunodeficiency virus 1; test: Antiviral activity against BHAP-resistant viral strain HIV-1 IIIB using Delaviridine (U-90512) as a comparator.; assay type: functional
[14] = system: Human immunodeficiency virus 1; test: as §2; assay type: functional
[15] = Half life of the parent compound upon microsomal incubation in the presence of hepatic microsomal cytochrome P450.; assay type: ADME, Microsome; settings: liver microsomes
[16] = biological target: Human immunodeficiency virus type 1 reverse transcriptase (Human immunodeficiency virus 1) (UniProt Q72547); test: Percent inhibition of Reverse transcriptase (RNA-dependent DNA polymerase activity against P236l RT) using poly(rA)600:oligo(dT)10 as template primer at 1 uM
How it was run: (§4)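 Recombinant RT (WT, P236L or Y181C) was assayed for RNA-dependent DNA polymerase activity with poly(rA)600:oligo(dT)10 as template:primer. Percent inhibition was measured with compound at a single concentration of 1 μM.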

[17] = biological target: Human immunodeficiency virus type 1 reverse transcriptase (Human immunodeficiency virus 1) (UniProt Q72547); test: Percent inhibition of Reverse transcriptase (RNA-dependent DNA polymerase activity against Wild Type RT) using poly(rA)600:oligo(dT)10 as template primer at 1 uM; how it was run: as §4
[18] = system: Human immunodeficiency virus type 1 reverse transcriptase (Human immunodeficiency virus 1), Q72547 [Y181C]; test: Percent inhibition of Reverse transcriptase (RNA-dependent DNA polymerase activity against Y181C RT) using poly(rA)600:oligo(dT)10 as template primer at 1 uM; how it was run: as §4
[19] = Steady state volume of distribution (VSS) determined against male Sprague-Dawley rats at an iv dose of 15 mg/kg; assay type: ADME, organism-based; design: dose 15 mg/kg, route intravenous; settings: rat, in vivo, read-out: Vss; how it was run: as §3
Rattus norvegicus [20] = test: Steady state volume of distribution (VSS) determined against male Sprague-Dawley rats at an peroral dose of 30 mg/kg.; assay type: ADME, organism-based; design: dose 30 mg/kg, route oral; settings: in vivo, po; how it was run: as §3
[21] = IV clearance determined at an peroral dose of 30 mg/kg.; assay type: ADME, organism-based; design: dose 30 mg/kg, route oral; settings: in vivo, po, read-out: Clearance; how it was run: as §3
[22] = Apparent terminal disposition half life […] at peroral dose of 30 mg/kg.; assay type: ADME, organism-based; design: dose 30 mg/kg, route oral; settings: po, read-out: T1/2 beta (converted)
[23] = Absolute oral bioavailability at an peroral dose of 30 mg/kg orally; assay type: ADME, organism-based; settings: in vivo, read-out: Bioavailabiility; how it was run: as §3
[24] = Apparent terminal disposition half life […] at iv dose of 15 mg/kg; assay type: ADME, organism-based; design: dose 15 mg/kg, route intravenous; settings: read-out: T1/2 beta (converted)
[25] = Oral bioavailability (dose 15 mg/kg i.v.); assay type: ADME, organism-based; settings: eutheria, in vivo; how it was run: as §3
[26] = IV clearance determined at an iv dose of 15 mg/kg; assay type: ADME, organism-based; design: dose 15 mg/kg, route intravenous; settings: in vivo
Rattus norvegicus [27] = test: Steady state volume of distribution (VSS) determined against male Sprague-Dawley rats at an peroral dose of 30.3 mg/kg.; assay type: ADME, organism-based; design: dose 30.3 mg/kg, route oral; settings: in vivo, po; how it was run: as §3
[28] = Apparent terminal disposition half life […] at iv dose of 15.2 mg/kg; assay type: ADME, organism-based; design: dose 15.2 mg/kg, route intravenous; settings: read-out: T1/2 beta (converted)
[29] = Absolute oral bioavailability at an iv dose of 15.2 mg/kg; assay type: ADME, organism-based; settings: in vivo, read-out: Bioavailabiility; how it was run: as §3
[30] = Apparent terminal disposition half life […] at peroral dose of 30.3 mg/kg.; assay type: ADME, organism-based; design: dose 30.3 mg/kg, route oral; settings: po, read-out: T1/2 beta (converted)
[31] = IV clearance determined at an peroral dose of 30.3 mg/kg.; assay type: ADME, organism-based; design: dose 30.3 mg/kg, route oral; settings: in vivo, po, read-out: Clearance; how it was run: as §3
[32] = IV clearance determined at an iv dose of 15.2 mg/kg; assay type: ADME, organism-based; design: dose 15.2 mg/kg, route intravenous; settings: in vivo; how it was run: as §3
[33] = Absolute oral bioavailability at an peroral dose of 30.3 mg/kg orally.; assay type: ADME, organism-based; settings: in vivo, read-out: Bioavailabiility; how it was run: as §3
[34] = Steady state volume of distribution (VSS) determined against male Sprague-Dawley rats at an iv dose of 15.2 mg/kg; assay type: ADME, organism-based; design: dose 15.2 mg/kg, route intravenous; settings: rat, in vivo, read-out: Vss; how it was run: as §3
[35] = Apparent terminal disposition half life […] at peroral dose of 30.2 mg/kg.; assay type: ADME, organism-based; design: dose 30.2 mg/kg, route oral; settings: po, read-out: T1/2 beta (converted)
[36] = IV clearance determined at an peroral dose of 30.2 mg/kg.; assay type: ADME, organism-based; design: dose 30.2 mg/kg, route oral; settings: in vivo, po, read-out: Clearance; how it was run: as §3
Rattus norvegicus [37] = test: Steady state volume of distribution (VSS) determined against male Sprague-Dawley rats at an peroral dose of 30.2 mg/kg.; assay type: ADME, organism-based; design: dose 30.2 mg/kg, route oral; settings: in vivo, po; how it was run: as §3

COCc1cccnc1N(C)C1CCN(C(=O)c2cc3cc(NS(C)(=O)=O)ccc3[nH]2)CC1
IC50 [1]: 11000 nM | IC50 [2]: 6800 nM | IC50 [3]: 140 nM | EC50 [4]: 3000 nM | EC50 [5]: > 3000 nM

CC(C)Nc1cccnc1N1CCN(C(=O)c2cc3cc(NS(C)(=O)=O)ccc3[nH]2)CC1 [DELAVIRDINE]
Vd [6]: 1.21 L/kg | half-life [7]: 60 min | CL/F [8]: 13.6 mL/min/kg | half-life [9]: 60 min | EC90 [10]: > 10000 nM | bioavailability [11]: 64% | Vdss [12]: 1.21 L/kg

CCN(c1ncccc1CC(C)C)C1CCN(C(=O)c2cc3cc(NS(C)(=O)=O)ccc3[nH]2)CC1
EC90 [13]: 50 nM | IC50 [1]: 880 nM | EC90 [14]: 100 nM | IC50 [2]: 430 nM | IC50 [3]: 410 nM | half-life [15]: 2.29 min | EC90 [10]: 1000 nM

COC(=O)c1cccnc1N(C)C1CCN(C(=O)c2cc3cc(NS(C)(=O)=O)ccc3[nH]2)CC1
IC50 [1]: 21000 nM | IC50 [2]: 13000 nM | IC50 [3]: 250 nM

CCCc1cccnc1N(C)C1CCN(C(=O)c2cc3cc(NS(C)(=O)=O)ccc3[nH]2)CC1
inhibition [16]: 40% | inhibition [17]: 84% | inhibition [18]: 25%

CCNc1cccnc1N(CC)C1CCN(C(=O)c2cc3cc(NS(C)(=O)=O)ccc3[nH]2)CC1
IC50 [1]: 390 nM | IC50 [2]: 360 nM | IC50 [3]: 430 nM

CCCN(c1ncccc1CC)C1CCN(C(=O)c2cc3cc(NS(C)(=O)=O)ccc3[nH]2)CC1
IC50 [1]: 910 nM | IC50 [2]: 540 nM | IC50 [3]: 130 nM

CCc1cc(NCc2nc3c(Cl)ccc(Cl)c3o2)c(O)nc1C [L-697661]
EC90 [13]: 4000 nM | EC90 [14]: > 10000 nM | EC90 [10]: 430 nM

CCCc1cccnc1N(CC)C1CCN(C(=O)c2cc3cc(NS(C)(=O)=O)ccc3[nH]2)CC1
Vd [19]: 3.2 L/kg | Vss (Rattus norvegicus [20]): 3.2 L/kg | EC90 [13]: 40 nM | IC50 [1]: 450 nM | CL/F [21]: 67 mL/min/kg | EC90 [14]: 90 nM | IC50 [2]: 370 nM | IC50 [3]: 270 nM | half-life [15]: 1.68 min | half-life [22]: 49.2 min | EC90 [10]: 100 nM | bioavailability [23]: 9.8% | half-life [24]: 49.2 min | bioavailability [25]: 9.8% | clearance [26]: 67 mL/min/kg

CN(c1ncccc1CO)C1CCN(C(=O)c2cc3cc(NS(C)(=O)=O)ccc3[nH]2)CC1
IC50 [1]: 15000 nM | IC50 [2]: 7000 nM

CC(C)Cc1cccnc1N(C)C1CCN(C(=O)c2cc3cc(NS(C)(=O)=O)ccc3[nH]2)CC1
Vss (Rattus norvegicus [27]): 2.73 L/kg | IC50 [1]: 2600 nM | half-life [28]: 53.4 min | bioavailability [29]: 64% | IC50 [2]: 1100 nM | half-life [30]: 53.4 min | CL/F [31]: 45 mL/min/kg | IC50 [3]: 510 nM | half-life [15]: 5.9 min | EC50 [5]: > 1000 nM | EC90 [10]: 1800 nM | clearance [32]: 45 mL/min/kg | bioavailability [33]: 64% | Vd [34]: 2.73 L/kg

CCN(c1ncccc1COC)C1CCN(C(=O)c2cc3cc(NS(C)(=O)=O)ccc3[nH]2)CC1
IC50 [1]: 840 nM | EC90 [14]: 1000 nM | IC50 [2]: 300 nM | IC50 [3]: 140 nM | EC90 [10]: 770 nM

CCc1cccnc1N(CC)C1CCN(C(=O)c2cc3cc(NS(C)(=O)=O)ccc3[nH]2)CC1
IC50 [1]: 430 nM | IC50 [2]: 210 nM | IC50 [3]: 98 nM

CC(C)Nc1cccnc1N(C)C1CCN(C(=O)c2cc3cc(NS(C)(=O)=O)ccc3[nH]2)CC1
Vd [19]: 2.5 L/kg | half-life [35]: 40.2 min | CL/F [36]: 44 mL/min/kg | Vss (Rattus norvegicus [37]): 2.5 L/kg | EC90 [14]: 1000 nM | half-life [24]: 40.2 min | bioavailability [25]: 4.3%

CCN(c1ncccc1NC(C)C)C1CCN(C(=O)c2cc3cc(NS(C)(=O)=O)ccc3[nH]2)CC1
IC50 [2]: 170 nM

CCc1cccnc1N(C)C1CCN(C(=O)c2cc3cc(NS(C)(=O)=O)ccc3[nH]2)CC1
IC50 [1]: 2000 nM | IC50 [2]: 1100 nM | IC50 [3]: 61 nM
